Test results from ChEMBL document CHEMBL1124369, “Pyrido[3,4-e]-1,2,4-triazines and related heterocycles as potential antifungal agents” (1989).
≈ marks a conversion by molar mass, not a printed value.

Legend:
Aspergillus niger [1] = assay: Antifungal activity against Aspergillus niger; assay type: functional
Method in brief: (§1)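 Agar dilution MIC. Twofold serial drug dilutions in yeast nitrogen base medium with 1% dextrose, 0.15% asparagine and 1.5% agar. Agar surfaces inoculated using a Steers multiple inocula replicator, then incubated at 35 °C for 24-48 h. MIC was recorded as the lowest concentration inhibiting visible growth. Amphotericin B, miconazole and nystatin served as controls.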

Candida albicans [2] = assay: Antifungal activity against Candida albicans; assay type: functional; method in brief: as §1
Candida parapsilosis = assay: Antifungal activity against Candida parapsilosis; assay type: functional; settings: Lodderomyces parapsilosis; method in brief: as §1
Kluyveromyces marxianus [3] = assay: Antifungal activity against Candida pseudotropicalis; Range is 64-128; assay type: functional; method in brief: as §1
Candida tropicalis [4] = assay: Antifungal activity against Candida tropicalis; assay type: functional; method in brief: as §1
Trichophyton benhamiae [5] = assay: Antifungal activity against Trichophyton mentagrophytes; Range is 32-64; assay type: functional, trychophyton mentagrophytes; method in brief: as §1
Trichophyton rubrum [6] = assay: Antifungal activity against Trichophyton rubrum; Range is 32-64; assay type: functional; method in brief: as §1
Aspergillus niger [7] = assay: Antifungal activity against Aspergillus niger; Range is 16-128; assay type: functional; method in brief: as §1
Candida albicans [8] = assay: Antifungal activity against Candida stellatoidea; assay type: functional; method in brief: as §1
Kluyveromyces marxianus [9] = assay: Antifungal activity against Candida pseudotropicalis; assay type: functional; method in brief: as §1
Diutina rugosa = assay: Antifungal activity against Candida rugosa; assay type: functional; method in brief: as §1
Trichophyton benhamiae [10] = assay: Antifungal activity against Trichophyton mentagrophytes; assay type: functional, trychophyton mentagrophytes; method in brief: as §1
Trichophyton rubrum [11] = assay: Antifungal activity against Trichophyton rubrum; assay type: functional; method in brief: as §1
Candida tropicalis [12] = assay: Antifungal activity against Candida tropicalis; Range is 64-128; assay type: functional; method in brief: as §1
Trichophyton benhamiae [13] = assay: Antifungal activity against Trichophyton mentagrophytes; Range is 64-128; assay type: functional, trychophyton mentagrophytes; method in brief: as §1
Trichophyton rubrum [14] = assay: Antifungal activity against Trichophyton rubrum; Range is 64-128; assay type: functional
Kluyveromyces marxianus [15] = assay: Antifungal activity against Candida pseudotropicalis; Range is 4-8; assay type: functional; method in brief: as §1
Candida tropicalis [16] = assay: Antifungal activity against Candida tropicalis; Range is 8-32; assay type: functional; method in brief: as §1
Trichophyton benhamiae [17] = assay: Antifungal activity against Trichophyton mentagrophytes; Range is 4-8; assay type: functional, trychophyton mentagrophytes; method in brief: as §1
Trichophyton rubrum [18] = assay: Antifungal activity against Trichophyton rubrum; Range is 2-4; assay type: functional; method in brief: as §1
Mucor fragilis = assay: Antifungal activity against Mucor fragilis; assay type: functional; method in brief: as §1
Aspergillus niger [19] = assay: Antifungal activity against Aspergillus niger; Range is 32-64; assay type: functional; method in brief: as §1
Candida tropicalis [20] = assay: Antifungal activity against Candida tropicalis; Range is 4-16; assay type: functional; method in brief: as §1
Trichophyton rubrum [21] = assay: Antifungal activity against Trichophyton rubrum; Range is 1-2; assay type: functional; method in brief: as §1
Candida tropicalis [22] = assay: Antifungal activity against Candida tropicalis; Range is 0.25-0.5; assay type: functional
Candida albicans [23] = assay: microbe, parasite or virus in culture
Aspergillus niger [24] = assay: Antifungal activity against Aspergillus niger; Range is 16-32; assay type: functional; method in brief: as §1
Candida albicans [25] = assay: Antifungal activity against Candida albicans; Range is 8-16; assay type: functional; method in brief: as §1
Candida albicans [26] = assay: Antifungal activity against Candida albicans; Range is 16-32; assay type: functional; method in brief: as §1
Candida tropicalis [27] = assay: Antifungal activity against Candida tropicalis; Range is 16-32; assay type: functional; method in brief: as §1
Trichophyton benhamiae [28] = assay: Antifungal activity against Trichophyton mentagrophytes; Range is 8-32; assay type: functional, trychophyton mentagrophytes; method in brief: as §1
Aspergillus niger [29] = assay: Antifungal activity against Aspergillus niger; Range is 8-16; assay type: functional; method in brief: as §1
Trichophyton rubrum [30] = assay: Antifungal activity against Trichophyton rubrum; Range is 4-8; assay type: functional; method in brief: as §1
Trichophyton rubrum [31] = assay: Antifungal activity against Trichophyton rubrum; Range is 16-32; assay type: functional; method in brief: as §1
Candida albicans [32] = assay: Antifungal activity against Candida albicans; Range is 16-64; assay type: functional; method in brief: as §1
Candida tropicalis [33] = assay: Antifungal activity against Candida tropicalis; Range is 32-64; assay type: functional; method in brief: as §1
Trichophyton rubrum [34] = assay: Antifungal activity against Trichophyton rubrum; Range is 4-16; assay type: functional; method in brief: as §1

Compound | MIC (Aspergillus niger [1]) | MIC (Candida albicans [2]) | MIC (Candida parapsilosis) | MIC (Candida tropicalis [4]) | MIC (Candida albicans [8]) | MIC (Kluyveromyces marxianus [9]) | MIC (Diutina rugosa) | MIC (Trichophyton benhamiae [10]) | MIC (Mucor fragilis) | other results
Cc1nnc2c(N)c(C)nc(C)c2n1 | 128 µg/mL (≈ 676 µM) | 128 µg/mL (≈ 676 µM) | 128 µg/mL (≈ 676 µM) | 128 µg/mL (≈ 676 µM) | – | – | – | – | – | MIC (Kluyveromyces marxianus [3]): 64 µg/mL (≈ 338 µM); MIC (Trichophyton benhamiae [5]): 32 µg/mL (≈ 169 µM); MIC (Trichophyton rubrum [6]): 32 µg/mL (≈ 169 µM)
Fc1ccc(-c2nnc3ncccc3n2)cc1 | – | 128 µg/mL (≈ 566 µM) | – | 128 µg/mL (≈ 566 µM) | 128 µg/mL (≈ 566 µM) | 128 µg/mL (≈ 566 µM) | 128 µg/mL (≈ 566 µM) | 32 µg/mL (≈ 141 µM) | – | MIC (Aspergillus niger [7]): 16 µg/mL (≈ 70.7 µM); MIC (Trichophyton rubrum [11]): > 128 µg/mL
Cc1nnc2ccccc2n1 | 128 µg/mL (≈ 882 µM) | 128 µg/mL (≈ 882 µM) | 128 µg/mL (≈ 882 µM) | – | – | 128 µg/mL (≈ 882 µM) | – | – | – | MIC (Candida tropicalis [12]): 64 µg/mL (≈ 441 µM); MIC (Trichophyton benhamiae [13]): 64 µg/mL (≈ 441 µM); MIC (Trichophyton rubrum [14]): 64 µg/mL (≈ 441 µM)
N#Cc1ccc(-c2nnc3ccncc3n2)cc1 | 128 µg/mL (≈ 549 µM) | 64 µg/mL (≈ 274 µM) | 64 µg/mL (≈ 274 µM) | – | 128 µg/mL (≈ 549 µM) | – | > 128 µg/mL | – | 128 µg/mL (≈ 549 µM) | MIC (Kluyveromyces marxianus [15]): 4 µg/mL (≈ 17.2 µM); MIC (Candida tropicalis [16]): 8 µg/mL (≈ 34.3 µM); MIC (Trichophyton benhamiae [17]): 4 µg/mL (≈ 17.2 µM); MIC (Trichophyton rubrum [18]): 2 µg/mL (≈ 8.58 µM)
Fc1ccc(-c2nnc3ccncc3n2)cc1F | – | 16 µg/mL (≈ 65.5 µM) | 16 µg/mL (≈ 65.5 µM) | – | – | 8 µg/mL (≈ 32.8 µM) | – | 4 µg/mL (≈ 16.4 µM) | – | MIC (Aspergillus niger [19]): 32 µg/mL (≈ 131 µM); MIC (Candida tropicalis [20]): 4 µg/mL (≈ 16.4 µM); MIC (Trichophyton rubrum [21]): 1 µg/mL (≈ 4.09 µM)
C[C@@H]1[C@H](O)[C@@H](C)/C=C/C=C/C=C/C=C/C=C/C=C/C=C/[C@H](O[C@@H]2O[C@H](C)[C@@H](O)[C@H](N)[C@@H]2O)C[C@@H]2O[C@](O)(C[C@@H](O)C[C@@H](O)[C@H](O)CC[C@@H](O)C[C@@H](O)CC(=O)O[C@H]1C)C[C@H](O)[C@H]2C(=O)O [AMPHOTERICIN B] | 0.5 µg/mL (≈ 0.541 µM) | – | 0.5 µg/mL (≈ 0.541 µM) | – | > 128 µg/mL | 0.5 µg/mL (≈ 0.541 µM) | > 128 µg/mL | 1 µg/mL (≈ 1.08 µM) | 0.25 µg/mL (≈ 0.271 µM) | MIC (Candida tropicalis [22]): 0.25 µg/mL (≈ 0.271 µM); MIC (Trichophyton rubrum [11]): 0.5 µg/mL (≈ 0.541 µM); MIC (Candida albicans [23]): 0.25 µg/mL (≈ 0.271 µM)
c1cncc(-c2nnc3ccncc3n2)c1 | – | – | 16 µg/mL (≈ 76.5 µM) | – | 32 µg/mL (≈ 153 µM) | 4 µg/mL (≈ 19.1 µM) | 16 µg/mL (≈ 76.5 µM) | 4 µg/mL (≈ 19.1 µM) | > 128 µg/mL | MIC (Aspergillus niger [24]): 16 µg/mL (≈ 76.5 µM); MIC (Candida albicans [25]): 8 µg/mL (≈ 38.2 µM); MIC (Candida tropicalis [20]): 4 µg/mL (≈ 19.1 µM); MIC (Trichophyton rubrum [21]): 1 µg/mL (≈ 4.78 µM)
Cc1nccc2nncnc12 | 32 µg/mL (≈ 219 µM) | – | 64 µg/mL (≈ 438 µM) | – | – | 8 µg/mL (≈ 54.7 µM) | – | – | – | MIC (Candida albicans [26]): 16 µg/mL (≈ 109 µM); MIC (Candida tropicalis [27]): 16 µg/mL (≈ 109 µM); MIC (Trichophyton benhamiae [28]): 8 µg/mL (≈ 54.7 µM); MIC (Trichophyton rubrum [11]): 4 µg/mL (≈ 27.4 µM)
c1ccc2c(c1)ncc1ncnnc12 [STRINOLINE] | – | – | 16 µg/mL (≈ 87.8 µM) | 16 µg/mL (≈ 87.8 µM) | – | 8 µg/mL (≈ 43.9 µM) | – | 4 µg/mL (≈ 22 µM) | – | MIC (Aspergillus niger [29]): 8 µg/mL (≈ 43.9 µM); MIC (Candida albicans [25]): 8 µg/mL (≈ 43.9 µM); MIC (Trichophyton rubrum [30]): 4 µg/mL (≈ 22 µM)
CC(C)(C)c1nnc2ccncc2n1 | 64 µg/mL (≈ 340 µM) | 64 µg/mL (≈ 340 µM) | 64 µg/mL (≈ 340 µM) | 64 µg/mL (≈ 340 µM) | – | 64 µg/mL (≈ 340 µM) | – | – | – | MIC (Trichophyton benhamiae [5]): 32 µg/mL (≈ 170 µM); MIC (Trichophyton rubrum [31]): 16 µg/mL (≈ 85 µM)
c1cc2nnc(C3CCCCC3)nc2cn1 | – | – | 64 µg/mL (≈ 299 µM) | – | 32 µg/mL (≈ 149 µM) | 32 µg/mL (≈ 149 µM) | 32 µg/mL (≈ 149 µM) | 16 µg/mL (≈ 74.7 µM) | 64 µg/mL (≈ 299 µM) | MIC (Aspergillus niger [19]): 32 µg/mL (≈ 149 µM); MIC (Candida albicans [32]): 16 µg/mL (≈ 74.7 µM); MIC (Candida tropicalis [33]): 32 µg/mL (≈ 149 µM); MIC (Trichophyton rubrum [34]): 4 µg/mL (≈ 18.7 µM)
